Data published in ChEMBL document CHEMBL5058577, “EUbOPEN Chemogenomics Library 2 (Multiplex)” (2022).

System: Fibroblast
Assay: Multiplex assay against human fibroblast
Assay type: toxicity, cell-based
Summary of the method: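 Tubulin, mitochondrial-mass and membrane-permeability phenotypes are per cents of healthy-nucleus cells. Cells were gated by CellPathfinder machine learning into Hoechst high-intensity objects or normal cells, normal cells into healthy, pyknosed or fragmented nuclei, and pyknosed cells into mitotic or apoptotic. Before that, live cells stained at seeding with Hoechst33342, BioTracker Green Microtubule Cytoskeleton Dye, MitoTracker Red and Annexin V Alexa Fluor 680 were imaged on a CQ1 microscope at 37°C and 5% CO2 after compound addition.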

[1] = 12 h, 1 µM, compound concentration 1 uM, replicate 1
[2] = 12 h, 1 µM, compound concentration 1 uM, replicate 2
[3] = 12 h, 10 µM, compound concentration 10 uM, replicate 1
[4] = 12 h, 10 µM, compound concentration 10 uM, replicate 2
[5] = 24 h, 1 µM, compound concentration 1 uM, replicate 1
[6] = 24 h, 1 µM, compound concentration 1 uM, replicate 2
[7] = 24 h, 10 µM, compound concentration 10 uM, replicate 1
[8] = 24 h, 10 µM, compound concentration 10 uM, replicate 2
[9] = 48 h, 1 µM, compound concentration 1 uM, replicate 1
[10] = 48 h, 1 µM, compound concentration 1 uM, replicate 2
[11] = 48 h, 10 µM, compound concentration 10 uM, replicate 1
[12] = 48 h, 10 µM, compound concentration 10 uM, replicate 2

Compound: O=C(Nc1cc(-c2ccccc2)nn1-c1ccccc1F)c1ccc([N+](=O)[O-])cc1
- Population Apoptotic (%) [1]: 28%
- Population Fragmented Nuclei (%) [1]: 17%
- Population Healthy Nuclei (%) [1]: 71%
- Population Hoechst High Intensity Objects (%) [1]: 2%
- Population Membrane Permeable-Phenotype (%) [1]: 1%
- Population Mitochondria Different-Phenotype (%) [1]: 1%
- Population Mitotic Cells (%) [1]: 71%
- Population Normal (%) [1]: 97%
- Population Pyknosed Nuclei (%) [1]: 10%
- Population Tubulin-Different-Phenotype (%) [1]: 22%
- Total Cell Count [1]: 138
- Population Apoptotic (%) [2]: 32%
- Population Fragmented Nuclei (%) [2]: 19%
- Population Healthy Nuclei (%) [2]: 55%
- Population Hoechst High Intensity Objects (%) [2]: 8%
- Population Membrane Permeable-Phenotype (%) [2]: 4%
- Population Mitochondria Different-Phenotype (%) [2]: 9%
- Population Mitotic Cells (%) [2]: 67%
- Population Normal (%) [2]: 91%
- Population Pyknosed Nuclei (%) [2]: 25%
- Population Tubulin-Different-Phenotype (%) [2]: 53%
- Total Cell Count [2]: 160
- Population Apoptotic (%) [3]: 28%
- Population Fragmented Nuclei (%) [3]: 10%
- Population Healthy Nuclei (%) [3]: 66%
- Population Hoechst High Intensity Objects (%) [3]: 2%
- Population Membrane Permeable-Phenotype (%) [3]: 1%
- Population Mitochondria Different-Phenotype (%) [3]: 4%
- Population Mitotic Cells (%) [3]: 71%
- Population Normal (%) [3]: 97%
- Population Pyknosed Nuclei (%) [3]: 22%
- Population Tubulin-Different-Phenotype (%) [3]: 48%
- Total Cell Count [3]: 170
- Population Apoptotic (%) [4]: 45%
- Population Fragmented Nuclei (%) [4]: 25%
- Population Healthy Nuclei (%) [4]: 47%
- Population Hoechst High Intensity Objects (%) [4]: 6%
- Population Membrane Permeable-Phenotype (%) [4]: 6%
- Population Mitochondria Different-Phenotype (%) [4]: 3%
- Population Mitotic Cells (%) [4]: 54%
- Population Normal (%) [4]: 93%
- Population Pyknosed Nuclei (%) [4]: 26%
- Population Tubulin-Different-Phenotype (%) [4]: 77%
- Total Cell Count [4]: 149
- Population Apoptotic (%) [5]: 53%
- Population Fragmented Nuclei (%) [5]: 16%
- Population Healthy Nuclei (%) [5]: 74%
- Population Hoechst High Intensity Objects (%) [5]: 2%
- Population Membrane Permeable-Phenotype (%) [5]: 0%
- Population Mitochondria Different-Phenotype (%) [5]: 0%
- Population Mitotic Cells (%) [5]: 46%
- Population Normal (%) [5]: 97%
- Population Pyknosed Nuclei (%) [5]: 9%
- Population Tubulin-Different-Phenotype (%) [5]: 18%
- Total Cell Count [5]: 135
- Population Apoptotic (%) [6]: 50%
- Population Fragmented Nuclei (%) [6]: 25%
- Population Healthy Nuclei (%) [6]: 53%
- Population Hoechst High Intensity Objects (%) [6]: 7%
- Population Membrane Permeable-Phenotype (%) [6]: 6%
- Population Mitochondria Different-Phenotype (%) [6]: 2%
- Population Mitotic Cells (%) [6]: 50%
- Population Normal (%) [6]: 92%
- Population Pyknosed Nuclei (%) [6]: 20%
- Population Tubulin-Different-Phenotype (%) [6]: 52%
- Total Cell Count [6]: 156
- Population Apoptotic (%) [7]: 26%
- Population Fragmented Nuclei (%) [7]: 7%
- Population Healthy Nuclei (%) [7]: 76%
- Population Hoechst High Intensity Objects (%) [7]: 4%
- Population Membrane Permeable-Phenotype (%) [7]: 1%
- Population Mitochondria Different-Phenotype (%) [7]: 7%
- Population Mitotic Cells (%) [7]: 73%
- Population Normal (%) [7]: 95%
- Population Pyknosed Nuclei (%) [7]: 16%
- Population Tubulin-Different-Phenotype (%) [7]: 49%
- Total Cell Count [7]: 163
- Population Apoptotic (%) [8]: 28%
- Population Fragmented Nuclei (%) [8]: 28%
- Population Healthy Nuclei (%) [8]: 53%
- Population Hoechst High Intensity Objects (%) [8]: 6%
- Population Membrane Permeable-Phenotype (%) [8]: 9%
- Population Mitochondria Different-Phenotype (%) [8]: 1%
- Population Mitotic Cells (%) [8]: 72%
- Population Normal (%) [8]: 93%
- Population Pyknosed Nuclei (%) [8]: 18%
- Population Tubulin-Different-Phenotype (%) [8]: 69%
- Total Cell Count [8]: 147
- Population Apoptotic (%) [9]: 54%
- Population Fragmented Nuclei (%) [9]: 23%
- Population Healthy Nuclei (%) [9]: 67%
- Population Hoechst High Intensity Objects (%) [9]: 7%
- Population Membrane Permeable-Phenotype (%) [9]: 1%
- Population Mitochondria Different-Phenotype (%) [9]: 0%
- Population Mitotic Cells (%) [9]: 45%
- Population Normal (%) [9]: 92%
- Population Pyknosed Nuclei (%) [9]: 8%
- Population Tubulin-Different-Phenotype (%) [9]: 18%
- Total Cell Count [9]: 145
- Population Apoptotic (%) [10]: 55%
- Population Fragmented Nuclei (%) [10]: 30%
- Population Healthy Nuclei (%) [10]: 53%
- Population Membrane Permeable-Phenotype (%) [10]: 5%
- Population Mitochondria Different-Phenotype (%) [10]: 4%
- Population Mitotic Cells (%) [10]: 44%
- Population Pyknosed Nuclei (%) [10]: 15%
- Population Tubulin-Different-Phenotype (%) [10]: 54%
- Total Cell Count [10]: 183
- Population Apoptotic (%) [11]: 66%
- Population Fragmented Nuclei (%) [11]: 16%
- Population Healthy Nuclei (%) [11]: 70%
- Population Hoechst High Intensity Objects (%) [11]: 7%
- Population Membrane Permeable-Phenotype (%) [11]: 3%
- Population Mitochondria Different-Phenotype (%) [11]: 3%
- Population Mitotic Cells (%) [11]: 33%
- Population Normal (%) [11]: 92%
- Population Pyknosed Nuclei (%) [11]: 12%
- Population Tubulin-Different-Phenotype (%) [11]: 55%
- Total Cell Count [11]: 160
- Population Apoptotic (%) [12]: 52%
- Population Fragmented Nuclei (%) [12]: 31%
- Population Healthy Nuclei (%) [12]: 54%
- Population Hoechst High Intensity Objects (%) [12]: 5%
- Population Membrane Permeable-Phenotype (%) [12]: 6%
- Population Mitotic Cells (%) [12]: 47%
- Population Normal (%) [12]: 94%
- Population Pyknosed Nuclei (%) [12]: 14%
- Population Tubulin-Different-Phenotype (%) [12]: 66%
- Total Cell Count [12]: 153
